Reference: ChEMBL document CHEMBL5338772, “Stereochemical Control of Splice Modulation in FD-895 Analogues” (J Med Chem, 2023)
Active and inactive are the calls of the source. The rule behind the calls is not given here.

Legend:
SF3B2 pre-mRNA [1] = assay: Modulation of splicing in SF3B2 pre-mRNA in human HCT-116 cells assessed as intron 10 retention level at 34 nM incubated for 4 hrs by qRT-PCR analysis; assay type: functional, cell-based; settings: filed as modulator
How it was run: (§1)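 HCT-116 cells in supplemented McCoy's 5a, compound added from DMSO stock to a final 0.5% DMSO, 4 h at a single standardized concentration per analogue. Total RNA isolated and DNase-treated (1 µg). qPCR used 2.5 µM each primer on 5 ng cDNA, 40 cycles. Intron retention was computed by the 2^-CT method relative to GAPDH and expressed versus untreated cells set to 1.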

[2] = Cytotoxicity against human HCT-116 cells assessed as cell growth inhibition incubated for 72 hrs by MTS assay; assay type: toxicity, cell-based
How it was run: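 HCT-116 cells (ATCC; split every other day, no more than five generations, mycoplasma-tested) plated at 5 × 10³ cells/well in supplemented McCoy's 5a and grown 24 h at 37 °C, 5% CO₂. Compound added from DMSO (0.5% DMSO final) for 72 h. Cells washed with PBS, MTS reagent added for 2 h at 37 °C, A490 read against A690. GI₅₀ fitted from dose curves of 3 biological replicates.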

HCT-116 [3] = assay: Cytotoxicity against human HCT-116 cells assessed as reduction in cell viability at 500 nM incubated for 24 hrs by MTS assay; assay type: toxicity, cell-based; settings: hct-116, 24 h, 0.5 µM
How it was run: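 HCT-116 cells plated at 5 × 10³ cells/well in supplemented McCoy's 5a and grown 24 h at 37 °C, 5% CO₂. Compound given at 500 nM, the top dose of the 24 h splicing series, in 0.5% DMSO for 24 h. Cells washed with PBS, MTS reagent added for 2 h at 37 °C, A490 read against A690.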

SF3A3 pre-mRNA [4] = assay: Modulation of splicing in SF3A3 pre-mRNA in human HCT-116 cells assessed as intron 5 retention level at 34 nM incubated for 4 hrs by qRT-PCR analysis; assay type: functional, cell-based; settings: filed as modulator
SF3B1 pre-mRNA [5] = assay: Modulation of splicing in SF3B1 pre-mRNA in human HCT-116 cells assessed as intron 13 retention level at 34 nM incubated for 4 hrs by qRT-PCR analysis; assay type: functional, cell-based; settings: filed as modulator; how it was run: as §1
SF3A1 pre-mRNA [6] = assay: Modulation of splicing in SF3A1 pre-mRNA in human HCT-116 cells assessed as intron 6 retention level at 34 nM incubated for 4 hrs by qRT-PCR analysis; assay type: functional, cell-based; settings: filed as modulator
HCT-116 [7] = assay: Cytotoxicity against human HCT-116 cells assessed as reduction in cell viability at 34 nM incubated for 4 hrs by MTS assay; assay type: toxicity, cell-based; settings: hct-116, 4 h, 0.034 µM
DNAJB1 pre-mRNA [8] = assay: Modulation of splicing in DNAJB1 pre-mRNA in human HCT-116 cells assessed as intron 2 retention level at 34 nM incubated for 4 hrs by qRT-PCR analysis; assay type: functional, cell-based; settings: filed as modulator
HCT-116 [9] = assay: Downregulation of SF3 mRNA expression in human HCT-116 cells at 34 nM incubated for 4 hrs by qRT-PCR analysis; assay type: functional, cell-based
SF3A3 pre-mRNA [10] = assay: Modulation of splicing in SF3A3 pre-mRNA in human HCT-116 cells assessed as intron 5 retention level at 44 nM incubated for 4 hrs by qRT-PCR analysis; assay type: functional, cell-based; settings: filed as modulator
DNAJB1 pre-mRNA [11] = assay: Modulation of splicing in DNAJB1 pre-mRNA in human HCT-116 cells assessed as intron 2 retention level at 44 nM incubated for 4 hrs by qRT-PCR analysis; assay type: functional, cell-based; settings: filed as modulator
SF3B2 pre-mRNA [12] = assay: Modulation of splicing in SF3B2 pre-mRNA in human HCT-116 cells assessed as intron 10 retention level at 44 nM incubated for 4 hrs by qRT-PCR analysis; assay type: functional, cell-based; settings: filed as modulator; how it was run: as §1
AURKA pre-mRNA = assay: Modulation of splicing in AURKA pre-mRNA in human HCT-116 cells assessed as effect on exon 4 skipping at 44 nM incubated for 4 hrs by qRT-PCR analysis; assay type: functional, cell-based; settings: filed as modulator
SF3B1 pre-mRNA [13] = assay: Modulation of splicing in SF3B1 pre-mRNA in human HCT-116 cells assessed as intron 13 retention level at 44 nM incubated for 4 hrs by qRT-PCR analysis; assay type: functional, cell-based; settings: filed as modulator; how it was run: as §1
HCT-116 [14] = assay: Cytotoxicity against human HCT-116 cells assessed as reduction in cell viability at 44 nM incubated for 4 hrs by MTS assay; assay type: toxicity, cell-based; settings: hct-116, 4 h, 0.044 µM
SF3A1 pre-mRNA [15] = assay: Modulation of splicing in SF3A1 pre-mRNA in human HCT-116 cells assessed as intron 6 retention level at 44 nM incubated for 4 hrs by qRT-PCR analysis; assay type: functional, cell-based; settings: filed as modulator
HCT-116 [16] = assay: Modulation of splicing in PLK-1 pre-mRNA in human HCT-116 cells assessed as effect on exon 3 inclusion at 44 nM incubated for 4 hrs by qRT-PCR analysis; assay type: functional, cell-based; settings: filed as modulator

SMILES | GI50 at 72 h [2] | Activity (HCT-116 [3]) | Activity (SF3A3 pre-mRNA [10]) | Activity (DNAJB1 pre-mRNA [11]) | Activity (SF3B2 pre-mRNA [12]) | Activity (AURKA pre-mRNA) | Activity (SF3B1 pre-mRNA [13]) | Activity (HCT-116 [14]) | Activity (SF3A1 pre-mRNA [15]) | other results
CC[C@H](OC)[C@@H](C)[C@H]1O[C@@H]1[C@H](O)[C@H](C)/C=C/C=C(\C)[C@H]1OC(=O)C[C@H](O)CC[C@@](C)(O)[C@@H](OC(C)=O)/C=C/[C@@H]1C | 1.9 nM | Non-Toxic |  |  |  |  |  |  |  | Activity (SF3B2 pre-mRNA [1]): > 3; Activity (SF3A3 pre-mRNA [4]): < 3; Activity (SF3B1 pre-mRNA [5]): < 3; Activity (SF3A1 pre-mRNA [6]): > 3; Activity (HCT-116 [7]): Non-Toxic; Activity (DNAJB1 pre-mRNA [8]): > 3; Activity (HCT-116 [9]): Active
CC[C@H](OC)[C@@H](C)[C@H]1O[C@@H]1[C@@H](O)[C@H](C)/C=C/C=C(\C)[C@H]1OC(=O)C[C@H](O)CC[C@@](C)(O)[C@H](OC(C)=O)/C=C/[C@@H]1C | 860 nM |  |  |  |  |  |  |  |  | 
CC[C@H](OC)[C@@H](C)[C@H]1O[C@@H]1[C@H](O)[C@H](C)/C=C/C=C(\C)[C@@H]1OC(=O)C[C@H](O)CC[C@@](C)(O)[C@@H](OC(C)=O)/C=C/[C@H]1C | 41300 nM |  |  |  |  |  |  |  |  | 
CC[C@H](OC)[C@@H](C)[C@H]1O[C@@H]1[C@H](OC)[C@H](C)/C=C/C=C(\C)[C@H]1OC(=O)C[C@H](O)CC[C@@](C)(O)[C@@H](OC(C)=O)/C=C/[C@@H]1C | 2.6 nM | Non-Toxic | < 3 | > 3 | > 3 | Active | < 3 | Non-Toxic | > 3 | 
CC[C@H](OC)[C@@H](C)[C@H]1O[C@@H]1[C@H](O)[C@H](C)/C=C/C=C(\C)[C@H]1OC(=O)C[C@@H](O)CC[C@@](C)(O)[C@@H](OC(C)=O)/C=C/[C@@H]1C | 2.7 nM |  | < 3 | > 3 | > 3 | Active | < 3 | Non-Toxic | > 3 | Activity (HCT-116 [16]): Active
